What is called IC50 is the concentration that gives 50% inhibition. Low values mean higher potency, high ones lower potency. In general, EC50 refers to the concentration needed to bring the measured effect to its halfway point.

We go through nine compounds from ChEMBL document CHEMBL4725226, “Discovery of a new potent inhibitor of mushroom tyrosinase (Agaricus bisporus) containing 4-(4-hydroxyphenyl)piperazin-1-yl moiety” (Bioorg Med Chem, 2020).

In one series the target is Mushroom tyrosinase (Agaricus bisporus, UniProt O42713+Q00024+C7FF04+C7FF05). Nature of the series: Inhibition of diphenolase activity of mushroom tyrosinase using L-Dopa as substrate preincubated with substrate for 10 mins followed by enzyme addition and measured after 5 mins. A digest of the protocol: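 Diphenolase assay: sample (5–300 µM) with 1.25 mM L-DOPA in 0.05 M sodium acetate pH 6.8, preincubated 10 min at 25 °C; mushroom tyrosinase (333 U/mL stock) added last. Linear A475 rise followed up to 5 min; % inhibition, IC50 interpolated from dose-response curves; three replicates. Kojic acid standard at 8–35 µM.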

The nature of series [1]: Antioxidant activity assessed as ABTS radical scavenging activity incubated in dark for 1 min. Format: functional. A digest of the protocol: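 ABTS radical cation generated from 7 mM ABTS plus 2.45 mM potassium persulfate (final), held dark at room temperature 24 h, then diluted to A734 0.700 ± 0.02. Sample added, kept dark at room temperature 1 min; drop in A734 read against a Trolox standard curve.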

Series [2] concerns the target T1, Mushroom tyrosinase (Agaricus bisporus) (UniProt O42713+Q00024+C7FF04+C7FF05). Nature of the series: Potency index, ratio of kojic acid IC50 to test compound IC50 for diphenolase activity of mushroom tyrosinase using L-Dopa as substrate preincubated with substrate for 10 mins followed by enzyme addition and measured after 5 mins.
Another series has as its system HeLa. Nature of the series: Cytotoxicity against human HeLa cells assessed as cell viability at 4 to 10 uM measured after 48 hrs by MTT assay. The note with it: dose 4-10 µM. The format is cell-based. The procedure, abridged:
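HeLa grown in DMEM with 10% FBS, 2 mM L-glutamine, penicillin/streptomycin, 37 °C, 5% CO2; seeded at 3 × 10^4/mL. Exposed 48 h to compound (4–100 µM in DMSO, DMSO-only control), then MTT (0.5 mg/mL final) 3 h at 37 °C, lysed in DMSO, OD 560 nm; mean ± SD of triplicates.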
In general terms: Tetrazolium dyes change colour on reduction, which living cells bring about.

Series [3] deals with T1, Mushroom tyrosinase (Agaricus bisporus). Kind of series: Noncompetitive inhibition of diphenolase activity of mushroom tyrosinase assessed as decrease in Vmax with constant Km at 2 to 8 uM using 0.6 to 5 mM L-dopa as substrate by Lineweaver-Burk double reciprocal plot analysis. The note with it: dose microM 2-8.

Activity calls are given as the source filed them. The calls are words filed in the database; no cut-off is given here.

For `O=C(CN1CCC(Cc2ccc(F)cc2)CC1)N1CCN(c2ccccc2)CC1`, at Mushroom tyrosinase, the half-maximal inhibitory concentration (IC50) was 9.6 µM.
Still for that read-out and setting: the result for `O=C(CCN1CCC(Cc2ccc(F)cc2)CC1)N1CCN(c2ccccc2)CC1` reads 23.36 µM.
For `Cc1c(C)c2c(c(C)c1O)CCC(C)(C(=O)O)O2` (stereo not drawn) [TROLOX], the EC50 in series [1] came to 13 µM.
The compound `O=C(CN1CCC(Cc2ccccc2)CC1)N1CCN(c2ccccc2)CC1` showed an IC50 against Mushroom tyrosinase of 80.86 µM. That is a double-digit micromolar value.
With `O=C(CN1CCC(Cc2ccccc2)CC1)N1CCN(c2ccc(O)cc2)CC1`, the Ratio IC50 in series [2] was 5. Besides, the Activity entry in the series with HeLa is “Non-Toxic”. For the same compound, the half-maximal effective concentration (EC50) in series [1] worked out at 18.1 µM. Also, the 50% inhibitory concentration (IC50) against Mushroom tyrosinase was 3.8 µM. Further, the inhibition entry in series [3] was “Active”.
The compound `O=C(CCN1CCC(Cc2ccccc2)CC1)N1CCN(c2ccccc2)CC1` registered a concentration for half-maximal inhibition (IC50) on Mushroom tyrosinase of 57.5 µM.
`O=C(CCN1CCC(Cc2ccc(F)cc2)CC1)N1CCN(c2ccc(O)cc2)CC1`: the IC50 at Mushroom tyrosinase was 6.06 µM. This IC50 lies about 9.5-fold lower than the previous one.
`O=C(CCN1CCC(Cc2ccccc2)CC1)N1CCN(c2ccc(O)cc2)CC1`: at Mushroom tyrosinase, the half-maximal inhibitory concentration (IC50) was 4.03 µM.
Still for that read-out and setting: the same measure for `O=C(CN1CCC(Cc2ccc(F)cc2)CC1)N1CCN(c2ccc(O)cc2)CC1`: 4.49 µM.
